Results from ChEMBL document CHEMBL1649446, “Comparative antipneumococcal activities of sulopenem and other drugs” (2009).
In brackets after ≈: the same amount, converted by molar mass.

Columns and labels:
Type in all cases: functional
Streptococcus pneumoniae [1] = test: Antimicrobial activity against Streptococcus pneumoniae isolate 3282 by agar dilution method
Streptococcus pneumoniae [2] = test: Antimicrobial activity against Streptococcus pneumoniae isolate 3374 by agar dilution method
Summary of the method: (§1)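 Agar dilution MIC on Mueller-Hinton agar with 5% sheep blood, inocula 10^4 CFU/spot; amoxicillin-clavulanate combined 1:2; S. pneumoniae ATCC 49619 quality control each run.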

Streptococcus pneumoniae [3] = test: Antimicrobial activity against Streptococcus pneumoniae isolate 2688 by agar dilution method; summary of the method: as §1
Streptococcus pneumoniae [4] = test: Antimicrobial activity against Streptococcus pneumoniae isolate 37 by agar dilution method; summary of the method: as §1
Streptococcus pneumoniae [5] = test: Antimicrobial activity against Streptococcus pneumoniae isolate 3681 by agar dilution method; summary of the method: as §1
Streptococcus pneumoniae [6] = test: Antimicrobial activity against Streptococcus pneumoniae isolate 1384 by agar dilution method; summary of the method: as §1
Streptococcus pneumoniae [7] = test: Antimicrobial activity against Streptococcus pneumoniae isolate 2880 by agar dilution method; summary of the method: as §1
Streptococcus pneumoniae [8] = test: Antimicrobial activity against Streptococcus pneumoniae isolate 2617 by agar dilution method; summary of the method: as §1
Streptococcus pneumoniae [9] = test: Antimicrobial activity against Streptococcus pneumoniae isolate 24 by agar dilution method
Streptococcus pneumoniae [10] = test: Antimicrobial activity against Streptococcus pneumoniae isolate 1564 by agar dilution method
Streptococcus pneumoniae [11] = test: Antimicrobial activity against Streptococcus pneumoniae isolate 3260 by agar dilution method
Streptococcus pneumoniae [12] = test: Antimicrobial activity against compound-resistant Streptococcus pneumoniae by agar dilution method
Summary of the method: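 Agar dilution on Mueller-Hinton agar with 5% sheep blood, inocula 10^4 CFU/spot. Panel of 45 drug-resistant serotype 19A pneumococci, plus 297 clinical strains grouped as penicillin-susceptible, -intermediate or -resistant (some macrolide- or levofloxacin-resistant, with defined mechanisms). Amoxicillin combined with clavulanate 1:2. S. pneumoniae ATCC 49619 quality control included in each run. MIC range, MIC50 and MIC90 reported.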

Streptococcus pneumoniae [13] = test: Antimicrobial activity against Streptococcus pneumoniae isolate 3275 by agar dilution method; summary of the method: as §1
Streptococcus pneumoniae [14] = test: Antimicrobial activity against Streptococcus pneumoniae isolate 4747 by agar dilution method; summary of the method: as §1
Streptococcus pneumoniae [15] = test: Antimicrobial activity against Streptococcus pneumoniae isolate 33 by agar dilution method; summary of the method: as §1
Streptococcus pneumoniae [16] = test: Antimicrobial activity against Streptococcus pneumoniae isolate 3458 by agar dilution method
Streptococcus pneumoniae [17] = test: Antimicrobial activity against Streptococcus pneumoniae isolate 3791 by agar dilution method; summary of the method: as §1
Streptococcus pneumoniae [18] = test: Antimicrobial activity against Streptococcus pneumoniae isolate 1146 by agar dilution method; summary of the method: as §1
Streptococcus pneumoniae [19] = test: Antimicrobial activity against Streptococcus pneumoniae isolate 3455 by agar dilution method
Streptococcus pneumoniae [20] = test: Antimicrobial activity against Streptococcus pneumoniae isolate 1397 by agar dilution method; summary of the method: as §1
Streptococcus pneumoniae [21] = test: Antimicrobial activity against compound-susceptible Streptococcus pneumoniae by agar dilution method; summary of the method: as §1
Streptococcus pneumoniae [22] = test: Antimicrobial activity against Streptococcus pneumoniae isolate 3587 by agar dilution method
Streptococcus pneumoniae [23] = test: Antimicrobial activity against Streptococcus pneumoniae isolate 2874 by agar dilution method; summary of the method: as §1
Streptococcus pneumoniae [24] = test: Antimicrobial activity against Streptococcus pneumoniae isolate 1394 by agar dilution method
Streptococcus pneumoniae [25] = test: Antimicrobial activity against compound-intermediate Streptococcus pneumoniae by agar dilution method; summary of the method: as §1
Streptococcus pneumoniae [26] = test: Antimicrobial activity against Streptococcus pneumoniae isolate 3481 by agar dilution method; summary of the method: as §1
Streptococcus pneumoniae [27] = test: Antimicrobial activity against Streptococcus pneumoniae isolate 4755 by agar dilution method; summary of the method: as §1
Streptococcus pneumoniae [28] = test: Antimicrobial activity against Streptococcus pneumoniae isolate 1147 by agar dilution method; summary of the method: as §1
Streptococcus pneumoniae [29] = test: Antimicrobial activity against Streptococcus pneumoniae isolate 1424 by agar dilution method; summary of the method: as §1
Streptococcus pneumoniae [30] = test: Antimicrobial activity against Streptococcus pneumoniae isolate 1055 by agar dilution method
Streptococcus pneumoniae [31] = test: Antimicrobial activity against Streptococcus pneumoniae isolate 3412 by agar dilution method; summary of the method: as §1
Streptococcus pneumoniae [32] = test: Antimicrobial activity against Streptococcus pneumoniae isolate 2686 by agar dilution method; summary of the method: as §1
Streptococcus pneumoniae [33] = test: Antimicrobial activity against Streptococcus pneumoniae isolate 3346 by agar dilution method

With `CC1(C)S[C@@H]2[C@H](NC(=O)Cc3ccccc3)C(=O)N2[C@H]1C(=O)O` [PENICILLIN G] the MIC (Streptococcus pneumoniae [1]) was 4 mg/L (≈ 12 µM), the MIC (Streptococcus pneumoniae [2]) was 2 mg/L (≈ 5.98 µM) and the MIC (Streptococcus pneumoniae [3]) was 8 mg/L (≈ 23.9 µM). For the same compound, the MIC (Streptococcus pneumoniae [4]) was 4 mg/L (≈ 12 µM), the MIC (Streptococcus pneumoniae [5]) was 1 mg/L (≈ 2.99 µM) and the MIC (Streptococcus pneumoniae [6]) was 4 mg/L (≈ 12 µM). It also gave an MIC (Streptococcus pneumoniae [7]) of 4 mg/L (≈ 12 µM), an MIC (Streptococcus pneumoniae [8]) of 1 mg/L (≈ 2.99 µM) and an MIC (Streptococcus pneumoniae [9]) of 4 mg/L (≈ 12 µM). It also gave an MIC (Streptococcus pneumoniae [10]) of 16 mg/L (≈ 47.8 µM), an MIC (Streptococcus pneumoniae [11]) of 4 mg/L (≈ 12 µM) and an MIC (Streptococcus pneumoniae [12]) of 2 mg/L (≈ 5.98 µM). It also gave an MIC50 (Streptococcus pneumoniae [12]) of 2 mg/L (≈ 5.98 µM), an MIC90 (Streptococcus pneumoniae [12]) of 4 mg/L (≈ 12 µM) and an MIC (Streptococcus pneumoniae [13]) of 1 mg/L (≈ 2.99 µM). For the same compound, the MIC (Streptococcus pneumoniae [14]) was 4 mg/L (≈ 12 µM), the MIC (Streptococcus pneumoniae [15]) was 4 mg/L (≈ 12 µM) and the MIC (Streptococcus pneumoniae [16]) was 4 mg/L (≈ 12 µM). The MIC (Streptococcus pneumoniae [17]) was 2 mg/L (≈ 5.98 µM), the MIC (Streptococcus pneumoniae [18]) was 4 mg/L (≈ 12 µM) and the MIC (Streptococcus pneumoniae [19]) was 4 mg/L (≈ 12 µM). It also gave an MIC (Streptococcus pneumoniae [20]) of 2 mg/L (≈ 5.98 µM), an MIC50 (Streptococcus pneumoniae [21]) of 0.03 mg/L (≈ 0.0897 µM) and an MIC90 (Streptococcus pneumoniae [21]) of 0.06 mg/L (≈ 0.179 µM). It also gave an MIC (Streptococcus pneumoniae [22]) of 2 mg/L (≈ 5.98 µM), an MIC (Streptococcus pneumoniae [23]) of 8 mg/L (≈ 23.9 µM) and an MIC (Streptococcus pneumoniae [24]) of 4 mg/L (≈ 12 µM). It also gave an MIC50 (Streptococcus pneumoniae [25]) of 0.25 mg/L (≈ 0.748 µM), an MIC90 (Streptococcus pneumoniae [25]) of 1 mg/L (≈ 2.99 µM) and an MIC (Streptococcus pneumoniae [26]) of 8 mg/L (≈ 23.9 µM). It also gave an MIC (Streptococcus pneumoniae [27]) of 8 mg/L (≈ 23.9 µM), an MIC (Streptococcus pneumoniae [28]) of 4 mg/L (≈ 12 µM) and an MIC (Streptococcus pneumoniae [29]) of 2 mg/L (≈ 5.98 µM). For the same compound, the MIC (Streptococcus pneumoniae [30]) was 2 mg/L (≈ 5.98 µM), the MIC (Streptococcus pneumoniae [31]) was 2 mg/L (≈ 5.98 µM) and the MIC (Streptococcus pneumoniae [32]) was 4 mg/L (≈ 12 µM). It also gave an MIC (Streptococcus pneumoniae [33]) of 4 mg/L (≈ 12 µM).
